≈ marks a conversion by molar mass, not a printed value.
Tests used:
Clostridium perfringens [1] = experiment: Antibacterial activity against Clostridium perfringens FNSST 4999 after 18 to 24 hrs by two-fold broth microdilution assay; type: functional
Method in brief: (§1)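 CLSI two-fold broth microdilution. Compounds dissolved in DMSO, 10 mg/mL stock, serially diluted to 400–0.09 µg/mL in Mueller Hinton broth. Wells inoculated with 10^6 CFU/mL bacteria and incubated 18–24 h at 37 °C. 0.2 mg/mL INT added for 30 min. MIC taken as the lowest concentration with no visible growth or pink colour. Triplicate.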

Escherichia coli [2] = experiment: Antibacterial activity against […] expressing Escherichia coli isolate 4024 after 18 to 24 hrs by two-fold broth microdilution assay; type: functional; method in brief: as §1
Clostridium perfringens [3] = experiment: Antibacterial activity against Clostridium perfringens FNSST 4999 assessed as diameter of zone of inhibition at 15 ug/disc after 24 hrs by disc diffusion method; type: functional, organism-based
Method in brief: (§2)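 Gentamicin 15 µg disc run as positive control in CLSI disc diffusion. Lawn of 100 µL of 10^6 cfu/mL bacteria on Mueller Hinton agar, incubated 24 h at 37 °C. Zone diameter measured in mm including the 6 mm disc, triplicate, mean ± SE.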

Klebsiella pneumoniae [4] = experiment: Antibacterial activity against TEM-1/SHV-12 expressing Klebsiella pneumoniae isolate 303 after 18 to 24 hrs by two-fold broth microdilution assay; type: functional
Method in brief: (§3)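 CLSI two-fold broth microdilution was used. Compounds were dissolved in DMSO, brought to 10 mg/mL in medium, then serially diluted in Mueller Hinton broth over 400–0.09 µg/mL. Overnight MHB cultures were diluted to 10^6 CFU/mL, and 10 µL was added per well. Plates were incubated 18–24 h at 37 °C, then 0.2 mg/mL INT was added for 30 min at 37 °C. MIC was the lowest concentration with no visible growth or pink colour, triplicate.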

Aeromonas hydrophila [5] = experiment: Antibacterial activity against TEM-1/SHV-12 expressing Aeromonas hydrophila isolate 268 after 18 to 24 hrs by two-fold broth microdilution assay; type: functional; method in brief: as §3
Kluyvera intermedia = experiment: Antibacterial activity against TEM-1/SHV-12/[…] expressing Enterobacter intermedius isolate 243 after 18 to 24 hrs by two-fold broth microdilution assay; type: functional; method in brief: as §3
Klebsiella pneumoniae [6] = experiment: Antibacterial activity against Klebsiella pneumoniae FNSST 011 assessed as diameter of zone of inhibition at 15 ug/disc after 24 hrs by disc diffusion method; type: functional, organism-based; method in brief: as §2
Enterobacter cloacae [7] = experiment: Antibacterial activity against TEM-1/SHV-12 expressing Enterobacter cloacae isolate 306 after 18 to 24 hrs by two-fold broth microdilution assay; type: functional
Aeromonas hydrophila [8] = experiment: Antibacterial activity against Aeromonas hydrophila FNSST 014 after 18 to 24 hrs by two-fold broth microdilution assay; type: functional; method in brief: as §3
Aeromonas caviae [9] = experiment: Antibacterial activity against TEM-1/CTX-M-15 expressing Aeromonas caviae isolate 260 after 18 to 24 hrs by two-fold broth microdilution assay; type: functional; method in brief: as §3
Klebsiella pneumoniae [10] = experiment: Antibacterial activity against Klebsiella pneumoniae FNSST 011 after 18 to 24 hrs by two-fold broth microdilution assay; type: functional; method in brief: as §3
Escherichia coli [11] = experiment: Antibacterial activity against TEM-1/SHV-12 expressing Escherichia coli isolate 237 after 18 to 24 hrs by two-fold broth microdilution assay; type: functional; method in brief: as §1
Pseudomonas aeruginosa [12] = experiment: Antibacterial activity against Pseudomonas aeruginosa FNSST 982 after 18 to 24 hrs by two-fold broth microdilution assay; type: functional; method in brief: as §3
Enterococcus faecalis [13] = experiment: Antibacterial activity against Enterococcus faecalis ATCC 29212 assessed as diameter of zone of inhibition at 15 ug/disc after 24 hrs by disc diffusion method; type: functional, organism-based; method in brief: as §2
Aeromonas hydrophila [14] = experiment: Antibacterial activity against Aeromonas hydrophila FNSST 014 assessed as diameter of zone of inhibition at 15 ug/disc after 24 hrs by disc diffusion method; type: functional, organism-based; method in brief: as §2
Enterobacter cloacae [15] = experiment: Antibacterial activity against CTX-15 expressing Enterobacter cloacae isolate 51 after 18 to 24 hrs by two-fold broth microdilution assay; type: functional
Escherichia coli [16] = experiment: Antibacterial activity against […] expressing Escherichia coli isolate 235 after 18 to 24 hrs by two-fold broth microdilution assay; type: functional; method in brief: as §1
Enterococcus faecalis [17] = experiment: Antibacterial activity against Enterococcus faecalis ATCC 29212 after 18 to 24 hrs by two-fold broth microdilution assay; type: functional; method in brief: as §3
Escherichia coli [18] = experiment: Antibacterial activity against Escherichia coli FNSST 982 after 18 to 24 hrs by two-fold broth microdilution assay; type: functional; method in brief: as §3
Bacillus cereus [19] = experiment: Antibacterial activity against Bacillus cereus ATCC 11778 after 18 to 24 hrs by two-fold broth microdilution assay; type: functional; method in brief: as §3
Acinetobacter baumannii = experiment: Antibacterial activity against SIM-1 expressing Acinetobacter baumannii isolate 170 after 18 to 24 hrs by two-fold broth microdilution assay; type: functional; method in brief: as §1
Staphylococcus aureus [20] = experiment: Antibacterial activity against Staphylococcus aureus ATCC 25923 assessed as diameter of zone of inhibition at 15 ug/disc after 24 hrs by disc diffusion method; type: functional, organism-based; method in brief: as §2
Aeromonas caviae [21] = experiment: Antibacterial activity against […] expressing Aeromonas caviae isolate 258 after 18 to 24 hrs by two-fold broth microdilution assay; type: functional; method in brief: as §3
Pseudomonas aeruginosa [22] = experiment: Antibacterial activity against GIM-1 expressing Pseudomonas aeruginosa isolate 197 after 18 to 24 hrs by two-fold broth microdilution assay; type: functional; method in brief: as §3
Staphylococcus aureus [23] = experiment: Antibacterial activity against Staphylococcus aureus ATCC 25923 after 18 to 24 hrs by two-fold broth microdilution assay; type: functional; method in brief: as §3
Pseudomonas aeruginosa [24] = experiment: Antibacterial activity against Pseudomonas aeruginosa FNSST 982 assessed as diameter of zone of inhibition at 15 ug/disc after 24 hrs by disc diffusion method; type: functional, organism-based; method in brief: as §2
Enterobacter cloacae [25] = experiment: Antibacterial activity against TEM-1/CTX-M-15 expressing Enterobacter cloacae isolate 62 after 18 to 24 hrs by two-fold broth microdilution assay; type: functional
[26] = test system: Stenotrophomonas maltophilia; experiment: Antibacterial activity against […] expressing Stenotrophomonas maltophilia isolate 125 after 18 to 24 hrs by two-fold broth microdilution assay; type: functional; method in brief: as §3
Escherichia coli [27] = experiment: Antibacterial activity against Escherichia coli FNSST 982 assessed as diameter of zone of inhibition at 15 ug/disc after 24 hrs by disc diffusion method; type: functional, organism-based; method in brief: as §2
Bacillus cereus [28] = experiment: Antibacterial activity against Bacillus cereus ATCC 11778 assessed as diameter of zone of inhibition at 15 ug/disc after 24 hrs by disc diffusion method; type: functional, organism-based; method in brief: as §2
Staphylococcus aureus [29] = experiment: Antibacterial activity against Staphylococcus aureus ATCC 25923 assessed as diameter of zone of inhibition at 250 ug/disc after 24 hrs by disc diffusion method; type: functional; details: ATCC 25923, 24 h, read-out: DIZ
Method in brief: (§4)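 Bacteria were grown overnight at 37 °C in TSB to about 10^6 cfu/mL, and 100 µL was spread on Mueller Hinton agar. Sterile 6 mm discs were each loaded with 25 µL of a 10 mg/mL stock in 96% ethanol, giving 250 µg/disc. Ethanol served as the negative control. Plates were incubated 24 h at 37 °C. Inhibition zone diameter was measured including the disc, in triplicate, as mean ± SE.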

Enterococcus faecalis [30] = experiment: Antibacterial activity against Enterococcus faecalis ATCC 29212 assessed as diameter of zone of inhibition at 250 ug/disc after 24 hrs by disc diffusion method; type: functional; details: ATCC 29212, 24 h, read-out: DIZ; method in brief: as §4
Clostridium perfringens [31] = experiment: Antibacterial activity against Clostridium perfringens FNSST 4999 assessed as diameter of zone of inhibition at 250 ug/disc after 24 hrs by disc diffusion method; type: functional; details: FNSST 4999, 24 h, read-out: DIZ
Method in brief: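 Disc diffusion per CLSI: 100 µL of 10^6 cfu/mL bacterial suspension spread on Mueller Hinton agar. 6 mm discs loaded with 25 µL of 10 mg/mL compound stock in 96% ethanol (250 µg/disc); ethanol as negative control. Incubated 24 h at 37 °C. Inhibition zone diameter measured in mm including the disc, triplicate, reported as mean ± SE.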

Escherichia coli [32] = experiment: Antibacterial activity against Escherichia coli FNSST 982 assessed as diameter of zone of inhibition at 250 ug/disc after 24 hrs by disc diffusion method; type: functional; details: FNSST 982, 24 h, read-out: DIZ; method in brief: as §4
Klebsiella pneumoniae [33] = experiment: Antibacterial activity against Klebsiella pneumoniae FNSST 011 assessed as diameter of zone of inhibition at 250 ug/disc after 24 hrs by disc diffusion method; type: functional; details: FNSST 011, 24 h, read-out: DIZ; method in brief: as §4
Pseudomonas aeruginosa [34] = experiment: Ratio of gentamicin MIC to compound MIC for Pseudomonas aeruginosa FNSST 982; type: functional
Aeromonas hydrophila [35] = experiment: Antibacterial activity against Aeromonas hydrophila FNSST 014 assessed as diameter of zone of inhibition at 250 ug/disc after 24 hrs by disc diffusion method; type: functional; details: FNSST 014, 24 h, read-out: DIZ; method in brief: as §4
Talaromyces funiculosus = experiment: Antifungal activity against Penicillium funiculosum FNSST 3724 assessed as diameter of zone of inhibition at 250 ug/disc after 72 hrs by disc diffusion method; type: functional; details: FNSST 3724, 72 h, read-out: DIZ
Method in brief: (§5)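 Fungi were grown overnight at 30 °C in Sabouraud dextrose broth to 10^4 cfu/mL, and 100 µL was spread on Sabouraud dextrose agar. 6 mm discs carried 250 µg (25 µL of a 10 mg/mL stock in 96% ethanol), with ethanol as the negative control. Incubation was at 30 °C for 48 h (yeast) or 72 h (molds). Zone diameter was read including the disc, in triplicate, mean ± SE.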

Candida albicans = experiment: Antifungal activity against Candida albicans ATCC 10231 assessed as diameter of zone of inhibition at 250 ug/disc after 48 hrs by disc diffusion method; type: functional; details: ATCC 10231, 48 h, read-out: DIZ; method in brief: as §5
Bacillus cereus [36] = experiment: Antibacterial activity against Bacillus cereus ATCC 11778 assessed as diameter of zone of inhibition at 250 ug/disc after 24 hrs by disc diffusion method; type: functional; details: ATCC 11778, 24 h, read-out: DIZ; method in brief: as §4
Pseudomonas aeruginosa [37] = experiment: Antibacterial activity against Pseudomonas aeruginosa FNSST 982 assessed as diameter of zone of inhibition at 250 ug/disc after 24 hrs by disc diffusion method; type: functional; details: FNSST 982, 24 h, read-out: DIZ; method in brief: as §4
Aspergillus fumigatus = experiment: Antifungal activity against Aspergillus fumigatus FNSST 3833 assessed as diameter of zone of inhibition at 250 ug/disc after 72 hrs by disc diffusion method; type: functional; details: FNSST 3833, 72 h, read-out: DIZ; method in brief: as §5

GENTAMICIN
MIC (Clostridium perfringens [1]): 0.5 µg/mL | MIC (Escherichia coli [2]): 64 µg/mL | inhibition zone (IZ) (Clostridium perfringens [3]): 21.7 mm | MIC (Klebsiella pneumoniae [4]): 32 µg/mL | MIC (Aeromonas hydrophila [5]): 4 µg/mL | MIC (Kluyvera intermedia): 2 µg/mL | inhibition zone (IZ) (Klebsiella pneumoniae [6]): 18.2 mm | MIC (Enterobacter cloacae [7]): 256 µg/mL | MIC (Aeromonas hydrophila [8]): 8 µg/mL | MIC (Aeromonas caviae [9]): 32 µg/mL | MIC (Klebsiella pneumoniae [10]): 8 µg/mL | MIC (Escherichia coli [11]): 8 µg/mL | MIC (Pseudomonas aeruginosa [12]): 64 µg/mL | inhibition zone (IZ) (Enterococcus faecalis [13]): 14.6 mm | inhibition zone (IZ) (Aeromonas hydrophila [14]): 12.6 mm | MIC (Enterobacter cloacae [15]): 128 µg/mL | MIC (Escherichia coli [16]): 16 µg/mL | MIC (Enterococcus faecalis [17]): 4 µg/mL | MIC (Escherichia coli [18]): 32 µg/mL | MIC (Bacillus cereus [19]): 4 µg/mL | MIC (Acinetobacter baumannii): 16 µg/mL | inhibition zone (IZ) (Staphylococcus aureus [20]): 23.9 mm | MIC (Aeromonas caviae [21]): 12.8 µg/mL | MIC (Pseudomonas aeruginosa [22]): > 8 µg/mL | MIC (Staphylococcus aureus [23]): 1 µg/mL | inhibition zone (IZ) (Pseudomonas aeruginosa [24]): 9.2 mm | MIC (Enterobacter cloacae [25]): 4 µg/mL | MIC [26]: 2 µg/mL | inhibition zone (IZ) (Escherichia coli [27]): 11.5 mm | inhibition zone (IZ) (Bacillus cereus [28]): 18.2 mm

O/N=C/c1nccn1Cc1ccccc1
MIC (Clostridium perfringens [1]): 50 µg/mL (≈ 248 µM) | zone of inhibition at 250 µg/disc (Staphylococcus aureus [29]): 10.8 mm | zone of inhibition at 250 µg/disc (Enterococcus faecalis [30]): 14.9 mm | zone of inhibition at 250 µg/disc (Clostridium perfringens [31]): 15.9 mm | MIC (Aeromonas hydrophila [8]): 25 µg/mL (≈ 124 µM) | MIC (Klebsiella pneumoniae [10]): 25 µg/mL (≈ 124 µM) | zone of inhibition at 250 µg/disc (Escherichia coli [32]): 17.3 mm | MIC (Pseudomonas aeruginosa [12]): 12.5 µg/mL (≈ 62.1 µM) | MIC (Enterococcus faecalis [17]): 6.25 µg/mL (≈ 31.1 µM) | MIC (Escherichia coli [18]): 25 µg/mL (≈ 124 µM) | MIC (Bacillus cereus [19]): 6.25 µg/mL (≈ 31.1 µM) | zone of inhibition at 250 µg/disc (Klebsiella pneumoniae [33]): 15.8 mm | Ratio (Pseudomonas aeruginosa [34]): 5 | zone of inhibition at 250 µg/disc (Aeromonas hydrophila [35]): 10.1 mm | zone of inhibition at 250 µg/disc (Talaromyces funiculosus): 17.6 mm | zone of inhibition at 250 µg/disc (Candida albicans): 17.2 mm | MIC (Staphylococcus aureus [23]): 6.25 µg/mL (≈ 31.1 µM) | zone of inhibition at 250 µg/disc (Bacillus cereus [36]): 17.5 mm | zone of inhibition at 250 µg/disc (Pseudomonas aeruginosa [37]): 17.9 mm | zone of inhibition at 250 µg/disc (Aspergillus fumigatus): 11.5 mm
